From ChEMBL document CHEMBL1138735, “Identification of 1,5-naphthyridine derivatives as a novel series of potent and selective TGF-beta type I receptor inhibitors” (J Med Chem, 2004) come the findings set out here.

Bounds are passed on as bounds.

The target in assay [1] is T1, TGF-beta receptor type-1 (Homo sapiens, UniProt P36897).
T1 sequence (P36897 whole entry): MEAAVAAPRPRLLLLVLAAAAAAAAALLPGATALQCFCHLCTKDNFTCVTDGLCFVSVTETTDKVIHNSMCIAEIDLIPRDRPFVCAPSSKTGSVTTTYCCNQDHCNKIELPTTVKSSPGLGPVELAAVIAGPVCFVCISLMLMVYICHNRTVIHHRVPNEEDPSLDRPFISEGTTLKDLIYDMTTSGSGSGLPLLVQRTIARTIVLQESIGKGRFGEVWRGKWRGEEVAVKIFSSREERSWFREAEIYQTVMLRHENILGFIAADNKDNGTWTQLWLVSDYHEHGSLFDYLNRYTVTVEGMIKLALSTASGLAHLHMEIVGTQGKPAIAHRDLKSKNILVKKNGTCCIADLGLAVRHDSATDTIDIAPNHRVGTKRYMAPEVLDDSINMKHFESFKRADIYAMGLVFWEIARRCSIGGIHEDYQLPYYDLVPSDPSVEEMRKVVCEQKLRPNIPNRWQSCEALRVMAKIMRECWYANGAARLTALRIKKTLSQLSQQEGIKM
Briefly: Stimulation of Transforming growth factor beta receptor I kinase in HepG2 cells. Type of assay: functional, cell-based.

Assay [2] deals with T1, TGF-beta receptor type-1. The assay is described as follows: Binding affinity to Activin A receptor type II-like kinase (ALK5) in fluorescence polarization binding assay; Range is (3.221-19.588). Put shortly:
(§1)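 Purified recombinant GST-ALK5 (residues 198–503), final 10 nM by active-site titration, in 62.5 mM HEPES pH 7.5, 1 mM DTT, 12.5 mM MgCl2, 1.25 mM CHAPS with 1 nM rhodamine green-labelled ATP-competitive ligand. Test compound added over a concentration range; plates read immediately for fluorescence polarization (ex 485/em 530 nm). Binding pIC50 from concentration–response curves; means of two or more experiments, mean pIC50 converted to IC50, with 95% confidence limits.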

Assay [3] concerns the target T1, TGF-beta receptor type-1.
Assay [4] concerns the target T1, TGF-beta receptor type-1. The assay is described as follows: Binding affinity for Activin A receptor type II-like kinase (ALK5) in fluorescence polarization binding assay. The procedure, abridged: as §1
For assay [5], the target named is T2, MAP kinase p38 (Homo sapiens, UniProt O15264+Q15759+Q16539+P53778). The assay is described as follows: Displacement of ATP from Mitogen-activated protein kinase p38 in fluorescence polarization assay; Range is (0.242-0.545). The procedure, abridged:
(§2)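 p38 MAP kinase binding measured by fluorescence polarization: displacement of a fluorescently labelled ATP-competitive inhibitor by a compound concentration series gives a binding IC50. Runs were duplicated or repeated as three separate experiments; 95% confidence limits on pIC50 were converted to IC50 limits.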

The target of assay [6] is T1, TGF-beta receptor type-1. The assay is described as follows: Inhibition of recombinant Activin A receptor type II-like kinase (ALK5) expressed in baculovirus/Sf9 cells. Type of assay: cell-based.
Assay [7] has as its target T1, TGF-beta receptor type-1. This is another data set of the same source.
Assay [8] addresses T1, TGF-beta receptor type-1. The assay is described as follows: Binding affinity to Activin A receptor type II-like kinase (ALK5) in fluorescence polarization binding assay; Range is (1.375-9.154). The procedure, abridged: (§3)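 Purified recombinant GST-ALK5 (residues 198–503), final 10 nM by active-site titration, in 62.5 mM HEPES pH 7.5, 1 mM DTT, 12.5 mM MgCl2, 1.25 mM CHAPS with 1 nM rhodamine green-labelled ATP-competitive ligand. Test compound added over a concentration series, plate read immediately by fluorescence polarization (ex 485/em 530 nm). Binding pIC50 from concentration–response curves; mean of two or more experiments, 95% confidence limits converted to IC50.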

Assay [9] concerns the target Mitogen-activated protein kinase kinase kinase 11 (Homo sapiens, UniProt Q16584). Briefly: Inhibition of MLK3 kinase binding in fluorescence polarization assay.
Assay [10] has as its target Ribosomal protein S6 kinase alpha-5 (Homo sapiens, UniProt O75582). Briefly: Inhibition of MSK-1 kinase binding in fluorescence polarization assay.
In assay [11] the target is Serine/threonine-protein kinase B-raf (Homo sapiens, UniProt P15056). The assay is described as follows: Inhibition of Protein kinase Raf-B binding in fluorescence polarization assay.
Serine/threonine-protein kinase B-raf, sequence (P15056 whole entry): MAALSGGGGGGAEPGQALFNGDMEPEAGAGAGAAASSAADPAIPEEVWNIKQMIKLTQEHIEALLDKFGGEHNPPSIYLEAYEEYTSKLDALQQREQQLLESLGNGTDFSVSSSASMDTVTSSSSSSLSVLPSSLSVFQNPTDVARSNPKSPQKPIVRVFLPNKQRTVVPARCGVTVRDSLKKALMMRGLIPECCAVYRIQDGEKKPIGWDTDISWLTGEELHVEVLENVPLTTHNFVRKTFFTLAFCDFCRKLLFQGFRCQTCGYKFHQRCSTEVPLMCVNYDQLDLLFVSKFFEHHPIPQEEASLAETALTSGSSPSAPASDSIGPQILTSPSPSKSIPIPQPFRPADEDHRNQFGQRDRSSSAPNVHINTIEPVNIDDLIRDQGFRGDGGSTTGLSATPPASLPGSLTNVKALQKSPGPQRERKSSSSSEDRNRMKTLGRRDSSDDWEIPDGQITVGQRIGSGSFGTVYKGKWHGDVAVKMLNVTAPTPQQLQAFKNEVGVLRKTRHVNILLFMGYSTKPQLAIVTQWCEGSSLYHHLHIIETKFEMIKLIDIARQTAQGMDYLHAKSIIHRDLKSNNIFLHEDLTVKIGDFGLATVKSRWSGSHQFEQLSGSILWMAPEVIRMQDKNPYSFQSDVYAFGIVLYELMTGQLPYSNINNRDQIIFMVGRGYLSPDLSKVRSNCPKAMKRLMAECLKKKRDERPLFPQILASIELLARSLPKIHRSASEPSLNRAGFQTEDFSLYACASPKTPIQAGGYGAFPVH
The target of assay [12] is Mitogen-activated protein kinase 10 (Homo sapiens, UniProt P53779). Briefly: Inhibition of c-Jun N-terminal kinase 3-alpha binding in HTRF assay.
Mitogen-activated protein kinase 10, sequence (P53779 whole entry): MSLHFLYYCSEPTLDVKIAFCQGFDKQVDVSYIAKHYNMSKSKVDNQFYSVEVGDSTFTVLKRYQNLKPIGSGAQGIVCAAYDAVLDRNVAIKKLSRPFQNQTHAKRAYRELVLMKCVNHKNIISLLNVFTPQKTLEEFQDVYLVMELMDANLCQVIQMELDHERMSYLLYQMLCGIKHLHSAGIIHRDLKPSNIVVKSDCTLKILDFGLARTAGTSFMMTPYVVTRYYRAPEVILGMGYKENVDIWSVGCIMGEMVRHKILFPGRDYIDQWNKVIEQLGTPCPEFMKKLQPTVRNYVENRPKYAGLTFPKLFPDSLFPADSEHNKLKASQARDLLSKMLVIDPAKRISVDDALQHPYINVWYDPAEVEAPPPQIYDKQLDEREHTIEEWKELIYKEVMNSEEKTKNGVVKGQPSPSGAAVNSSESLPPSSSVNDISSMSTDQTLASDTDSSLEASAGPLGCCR
For assay [13], the target named is Mitogen-activated protein kinase 8 (Homo sapiens, UniProt P45983). Briefly: Inhibition of c-Jun N-terminal kinase 1-alpha 1 binding in fluorescence polarization assay.
Mitogen-activated protein kinase 8, sequence (P45983 whole entry): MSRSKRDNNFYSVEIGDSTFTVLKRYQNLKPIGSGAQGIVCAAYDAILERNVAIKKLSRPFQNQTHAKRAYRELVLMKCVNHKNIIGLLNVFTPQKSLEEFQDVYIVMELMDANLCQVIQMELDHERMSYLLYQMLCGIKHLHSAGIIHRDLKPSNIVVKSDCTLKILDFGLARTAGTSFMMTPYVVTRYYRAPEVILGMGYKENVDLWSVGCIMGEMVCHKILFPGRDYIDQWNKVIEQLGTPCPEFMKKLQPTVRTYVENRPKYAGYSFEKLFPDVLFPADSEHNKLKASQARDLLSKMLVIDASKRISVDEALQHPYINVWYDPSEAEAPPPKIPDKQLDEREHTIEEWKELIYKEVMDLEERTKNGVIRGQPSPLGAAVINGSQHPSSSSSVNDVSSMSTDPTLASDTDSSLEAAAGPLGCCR
The target in assay [14] is Proto-oncogene tyrosine-protein kinase LCK (Mus musculus, UniProt P06240). The assay is described as follows: Inhibition of p56 Lck tyrosine kinase binding in HTRF assay.
Proto-oncogene tyrosine-protein kinase LCK, sequence (P06240 whole entry): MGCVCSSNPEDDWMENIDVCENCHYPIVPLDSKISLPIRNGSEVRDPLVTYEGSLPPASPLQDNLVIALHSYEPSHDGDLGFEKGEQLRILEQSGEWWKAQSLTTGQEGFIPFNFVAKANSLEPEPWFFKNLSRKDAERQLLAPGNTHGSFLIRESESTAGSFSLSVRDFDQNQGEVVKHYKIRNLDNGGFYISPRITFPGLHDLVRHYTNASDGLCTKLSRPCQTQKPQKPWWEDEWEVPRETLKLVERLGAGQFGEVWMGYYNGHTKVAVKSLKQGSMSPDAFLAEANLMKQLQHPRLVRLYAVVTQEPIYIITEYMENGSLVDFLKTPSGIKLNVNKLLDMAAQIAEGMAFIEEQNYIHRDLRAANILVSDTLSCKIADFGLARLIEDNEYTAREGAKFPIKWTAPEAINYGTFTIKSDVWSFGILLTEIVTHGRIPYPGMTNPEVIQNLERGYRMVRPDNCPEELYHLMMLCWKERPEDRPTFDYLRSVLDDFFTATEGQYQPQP
The target of assay [15] is T3, Tyrosine-protein kinase ITK/TSK (Homo sapiens, UniProt Q08881).
T3 sequence (Q08881 whole entry): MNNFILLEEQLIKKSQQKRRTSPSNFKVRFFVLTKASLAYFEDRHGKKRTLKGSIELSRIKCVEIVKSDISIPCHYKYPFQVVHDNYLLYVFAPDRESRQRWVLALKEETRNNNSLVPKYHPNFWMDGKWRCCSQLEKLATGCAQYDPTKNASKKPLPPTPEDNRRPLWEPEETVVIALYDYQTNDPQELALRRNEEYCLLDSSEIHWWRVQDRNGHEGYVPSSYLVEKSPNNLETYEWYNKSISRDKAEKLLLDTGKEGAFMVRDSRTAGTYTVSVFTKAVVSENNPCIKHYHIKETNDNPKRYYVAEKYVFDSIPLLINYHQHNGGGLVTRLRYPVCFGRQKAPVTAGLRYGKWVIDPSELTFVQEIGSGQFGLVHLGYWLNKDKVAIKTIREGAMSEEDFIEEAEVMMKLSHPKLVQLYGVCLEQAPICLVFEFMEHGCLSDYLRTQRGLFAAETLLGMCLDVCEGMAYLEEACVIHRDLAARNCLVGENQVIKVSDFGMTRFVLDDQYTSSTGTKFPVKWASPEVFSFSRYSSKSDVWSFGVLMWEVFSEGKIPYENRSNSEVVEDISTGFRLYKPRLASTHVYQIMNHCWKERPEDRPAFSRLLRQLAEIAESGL

In assay [16] the target is T2, MAP kinase p38. Briefly: Displacement of ATP from p38 MAP kinase by fluorescence polarization assay. Type of assay: protein assay. The procedure, abridged:
as §2

Assay [17] addresses T1, TGF-beta receptor type-1. The assay is described as follows: Binding affinity to Activin A receptor type II-like kinase (ALK5) in fluorescence polarization binding assay; Range is (0.289-3.621). Put shortly:
as §1

In assay [18] the target is T1, TGF-beta receptor type-1. Briefly: Binding affinity to Activin A receptor type II-like kinase (ALK5) in fluorescence polarization binding assay; Range is (5.326-22.574). The procedure, abridged:
as §3

Assay [19] deals with T1, TGF-beta receptor type-1. The assay is described as follows: Binding affinity to Activin A receptor type II-like kinase (ALK5) in fluorescence polarization binding assay; Range is (0.356-4.455). Put shortly: as §3
Assay [20] has as its target T2, MAP kinase p38. The assay is described as follows: Displacement of ATP from Mitogen-activated protein kinase p38 in fluorescence polarization assay; Range is (0.208-1.155). Put shortly: as §2
In assay [21] the target is T1, TGF-beta receptor type-1. This is another data set of the same source.
For assay [22], the target named is T1, TGF-beta receptor type-1. The assay is described as follows: Binding affinity to Activin A receptor type II-like kinase (ALK5) in fluorescence polarization binding assay; Range is (0.864-3.661). Put shortly:
as §1

In assay [23] the target is T1, TGF-beta receptor type-1. The assay is described as follows: Binding affinity to Activin A receptor type II-like kinase (ALK5) in fluorescence polarization binding assay; Range is (0.038-0.042). The procedure, abridged: as §3
In assay [24] the target is T1, TGF-beta receptor type-1. Briefly: Binding affinity to Activin A receptor type II-like kinase (ALK5) in fluorescence polarization binding assay; Range is (0.783-1.764). The procedure, abridged:
as §3

Assay [25] concerns the target T1, TGF-beta receptor type-1. The assay is described as follows: Binding affinity to Activin A receptor type II-like kinase (ALK5) in fluorescence polarization binding assay; Range is (2.423-6.540). The procedure, abridged: as §1
Assay [26] has as its target T1, TGF-beta receptor type-1. The assay is described as follows: Binding affinity to Activin A receptor type II-like kinase (ALK5) in fluorescence polarization binding assay; Range is (0.021-0.042). Put shortly: as §3
For assay [27], the target named is T1, TGF-beta receptor type-1. The assay is described as follows: Binding affinity to Activin A receptor type II-like kinase (ALK5) in fluorescence polarization binding assay; Range is (0.029-0.032).

Ribosomal protein S6 kinase alpha-5, sequence (O75582 whole entry): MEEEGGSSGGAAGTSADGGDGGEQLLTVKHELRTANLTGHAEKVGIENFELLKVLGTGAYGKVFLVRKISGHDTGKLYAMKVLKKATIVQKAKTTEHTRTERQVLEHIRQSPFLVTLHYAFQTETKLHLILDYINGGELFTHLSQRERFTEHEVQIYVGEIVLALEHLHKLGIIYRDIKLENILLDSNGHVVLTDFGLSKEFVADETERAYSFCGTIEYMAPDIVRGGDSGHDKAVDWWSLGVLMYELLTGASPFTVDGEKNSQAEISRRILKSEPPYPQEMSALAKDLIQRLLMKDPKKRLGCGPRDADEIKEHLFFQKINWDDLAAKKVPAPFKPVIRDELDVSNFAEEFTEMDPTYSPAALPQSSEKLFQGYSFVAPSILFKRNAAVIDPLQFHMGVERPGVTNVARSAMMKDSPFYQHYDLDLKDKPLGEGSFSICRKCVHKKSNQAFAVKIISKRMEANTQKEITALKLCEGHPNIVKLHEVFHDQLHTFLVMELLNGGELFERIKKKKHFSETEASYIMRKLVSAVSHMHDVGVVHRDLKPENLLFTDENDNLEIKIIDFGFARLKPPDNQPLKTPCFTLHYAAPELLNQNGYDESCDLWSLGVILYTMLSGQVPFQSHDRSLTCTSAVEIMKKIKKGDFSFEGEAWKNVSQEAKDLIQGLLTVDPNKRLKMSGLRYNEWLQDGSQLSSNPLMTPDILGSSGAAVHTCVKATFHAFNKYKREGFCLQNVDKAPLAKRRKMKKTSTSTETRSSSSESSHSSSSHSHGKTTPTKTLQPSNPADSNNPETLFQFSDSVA
Mitogen-activated protein kinase kinase kinase 11, sequence (Q16584 whole entry): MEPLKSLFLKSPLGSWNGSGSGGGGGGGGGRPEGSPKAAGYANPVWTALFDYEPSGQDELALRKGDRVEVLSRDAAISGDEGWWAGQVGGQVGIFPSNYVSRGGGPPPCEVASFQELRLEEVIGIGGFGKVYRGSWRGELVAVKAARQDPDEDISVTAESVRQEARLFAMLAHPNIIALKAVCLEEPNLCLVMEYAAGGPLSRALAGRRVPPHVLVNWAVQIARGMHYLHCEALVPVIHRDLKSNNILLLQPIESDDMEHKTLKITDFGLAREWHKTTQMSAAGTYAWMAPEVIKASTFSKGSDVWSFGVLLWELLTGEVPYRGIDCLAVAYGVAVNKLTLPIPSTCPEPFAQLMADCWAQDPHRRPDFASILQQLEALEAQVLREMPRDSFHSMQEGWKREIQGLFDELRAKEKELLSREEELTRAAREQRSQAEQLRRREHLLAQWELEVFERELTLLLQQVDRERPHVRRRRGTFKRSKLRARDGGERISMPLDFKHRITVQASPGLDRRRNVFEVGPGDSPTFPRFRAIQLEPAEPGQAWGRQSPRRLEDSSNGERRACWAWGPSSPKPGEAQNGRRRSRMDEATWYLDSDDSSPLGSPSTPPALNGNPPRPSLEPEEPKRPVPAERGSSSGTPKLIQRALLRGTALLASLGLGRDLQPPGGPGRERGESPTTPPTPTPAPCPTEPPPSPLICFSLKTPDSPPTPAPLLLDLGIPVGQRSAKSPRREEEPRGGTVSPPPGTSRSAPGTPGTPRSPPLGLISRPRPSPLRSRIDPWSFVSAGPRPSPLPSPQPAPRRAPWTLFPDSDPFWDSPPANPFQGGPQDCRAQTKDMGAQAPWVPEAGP

As to `Nc1nc(-c2ccccn2)c(-c2ccnc3ncccc23)s1`, the IC50 in assay [1] is greater than 10000 nM; in [2] it was 7940 nM.
With `Cc1ccc2nccc(-c3sc(N)nc3-c3ccccn3)c2n1`, the IC50 is 260 nM in [1] and 380 nM in assay [3].
Take `COc1ccccc1-c1nc(N)sc1-c1ccnc2ccccc12`: the IC50 in [4] and in assay [1] was greater than 10000 nM throughout.
In the case of `Nc1nc(-c2cccc(Cl)c2)c(-c2ccc3ncccc3n2)s1` [GW780159X], the IC50 in assay [5] came out at 360 nM; in [1], 10 nM; in assay [6], 10 nM; in [7] it was 20 nM.
With `Nc1nc(-c2ccccn2)c(-c2ccc3ccccc3n2)s1`, the IC50 is greater than 10000 nM in assay [1] and 3540 nM in assay [8].
`Cc1cccc(-c2n[nH]cc2-c2ccc3ncccc3n2)n1` [GW786460X]: the 50% inhibitory concentration (IC50) in assay [9], in [10], in assay [11], in assay [12], in [13] and in assay [14] was greater than 16000 nM each time. This compound displayed an IC50 in assay [15] greater than 16000 nM.
For the compound `Cc1ccc(-c2nc(N)sc2-c2ccnc3ccccc23)nc1`, the 50% inhibitory concentration (IC50) in assay [4] and in assay [1] was greater than 10000 nM in each case.
In the case of `Cc1cccc(-c2nc(N)sc2-c2ccc3ncccc3n2)n1`, the IC50 in assay [16] is greater than 16000 nM.
`Nc1nc(-c2cc(Cl)ccn2)c(-c2ccnc3ccccc23)s1`: the IC50 in assay [1] was greater than 10000 nM; in assay [17], 1020 nM.
As to `Nc1nc(-c2ccccn2)c(-c2cccc3ccccc23)s1`, the half-maximal inhibitory concentration (IC50) in assay [1] is greater than 10000 nM; in assay [18] it was 11000 nM.
Consider `Nc1nc(-c2ccccc2F)c(-c2ccnc3ccccc23)s1`, for which the IC50 worked out at 6670 nM in assay [1] and 1250 nM in assay [19].
Turning to `CCOc1ccc2nc(-c3sc(N)nc3-c3ccccn3)ccc2n1`, the IC50 in [4] and in [1] was greater than 10000 nM each time.
In the case of `Nc1nc(-c2ccc(F)cc2)c(-c2ccc3ncccc3n2)s1` [GW785804X], the IC50 in assay [20] worked out at 490 nM; in [1] it was 30 nM; in assay [6] it was 10 nM; in assay [21], 40 nM.
For the compound `Nc1nc(-c2ccc(Cl)cn2)c(-c2ccnc3ccccc23)s1`, the figures for the IC50 in [1] and in assay [22] were greater than 10000 nM and 1770 nM, respectively.
As for `Nc1nc(-c2ccccn2)c(-c2ccc3ncccc3n2)s1` [GW693481X], the IC50 in [1] is 120 nM; in assay [16] it was greater than 16000 nM; in [6] it was 20 nM; in assay [23], 40 nM.
In the case of `Nc1nc(-c2nccs2)c(-c2ccnc3ccccc23)s1`, the IC50 in [1] worked out at 6580 nM; in [24], 1170 nM.
As for `Nc1nc(-c2cccnc2)c(-c2ccnc3ccccc23)s1`, the IC50 in assay [1] is greater than 10000 nM; in [25], 3980 nM.
`Cc1ccnc2ccc(-c3sc(N)nc3-c3ccccn3)nc12`: the IC50 in [1] was 220 nM; in assay [26], 30 nM.
Take `c1ccc(-c2n[nH]cc2-c2ccc3ncccc3n2)nc1`: the IC50 in [1] is 50 nM; in assay [16], greater than 16000 nM; in assay [6], 19 nM; in [27], 30 nM.
